pIC50: −log10 of the molar value.
How the values were obtained:
[1] = biological target: T1, Phospholipase A2, membrane associated (Homo sapiens, UniProt P14555); test: Inhibition of human nonpancreatic secretory Phospholipase A2 through chromogenic assay
T1 sequence (P14555 whole entry): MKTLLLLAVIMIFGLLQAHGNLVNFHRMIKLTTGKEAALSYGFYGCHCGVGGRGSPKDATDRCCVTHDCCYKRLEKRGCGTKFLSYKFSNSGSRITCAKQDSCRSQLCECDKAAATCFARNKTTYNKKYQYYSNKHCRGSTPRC

[2] = Mole fraction of the IC50 concentration of compound divided by the total lipid concentration (1230 uM) in a chromogenic assay; format: functional
Cavia porcellus [3] = species: Cavia porcellus; test: Inhibition of Phospholipase A2 induced contraction of GP lung tissue; format: functional
Procedure, shortened: (§1)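 Guinea pig lung pleural strips were contracted with either hnps-PLA2 or arachidonic acid, the latter serving as the control challenge for selectivity. Antagonism is given as KB.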

Cavia porcellus [4] = species: Cavia porcellus; test: Inhibition Arachidonic acid(AA) induced contraction of GP lung tissue; format: functional; procedure, shortened: as §1
[5] = Mole fraction is the IC50 concentration divided by the total lipid concentration (4000 uM) in DOC/PC assay; format: functional
Procedure, shortened: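 The value is a mole fraction: the DOC/PC assay IC50 (3 nM hnps-PLA2; 3 mM DOC/1 mM [14C]PC micelles; 1 h at 40 °C; released [14C]oleic acid counted) divided by the total lipid concentration of 4000 µM.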

[6] = biological target: T1, Phospholipase A2, membrane associated; test: Inhibition of human nonpancreatic secretory Phospholipase A2 through DOC/PC assay
Procedure, shortened: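 hnps-PLA2 (10 ng per tube; 3 nM) was preincubated with test compound in DMSO in pH 8 Tris buffer with 0.2 M NaCl, 2 mM CaCl2 and fatty-acid-free BSA. The substrate was sonicated mixed micelles (final 3 mM deoxycholate/1 mM PC) with [14C]-palmitoyl-oleoyl-PC. Reactions ran 1 h at 40 °C and were stopped with Dole reagent. Released [14C]oleic acid was extracted with heptane/silica and counted. IC50 was calculated against diluent controls.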

Phospholipase A2 = Phospholipase A2 (Homo sapiens, UniProt P04054); test: Compound was tested for inhibition of human secretory pancreatic Phospholipase A2
[7] = biological target: Phospholipase A2, major isoenzyme (Sus scrofa, UniProt P00592); test: Compound was tested for inhibition of porcine secretory pancreatic Phospholipase A2
Sequence of Phospholipase A2, major isoenzyme (P00592 whole entry): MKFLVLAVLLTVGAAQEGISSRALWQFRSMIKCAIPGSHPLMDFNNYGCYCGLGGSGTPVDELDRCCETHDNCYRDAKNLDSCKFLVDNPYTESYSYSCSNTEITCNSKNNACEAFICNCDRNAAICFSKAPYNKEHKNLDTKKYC

Sequence of Phospholipase A2 (P04054 whole entry): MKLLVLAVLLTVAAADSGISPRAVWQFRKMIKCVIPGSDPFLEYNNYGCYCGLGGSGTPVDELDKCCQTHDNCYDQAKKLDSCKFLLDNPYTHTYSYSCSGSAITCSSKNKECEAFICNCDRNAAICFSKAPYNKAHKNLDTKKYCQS

| Structure (SMILES) | pIC50 [1] | Mole fraction [2] | KB (Cavia porcellus [3]) [µM] | ED50 (Cavia porcellus [4]) [nM] | Mole fraction [5] | pIC50 [6] | pIC50 (Phospholipase A2) | pIC50 [7] |
| --- | --- | --- | --- | --- | --- | --- | --- | --- |
| CCc1c(C(=O)C(N)=O)c2c(NCC(=O)O)cccc2n1Cc1ccccc1 | 6.00 | 0.00081 | – | – | – | – | – | – |
| CCCc1c(C(=O)C(N)=O)c2c(OCC(=O)O)cccc2n1Cc1ccccc1-c1ccccc1 | – | 6.7e-05 | – | – | – | – | – | – |
| NC(=O)C(=O)c1cn(Cc2ccccc2)c2cccc(OCC(=O)O)c12 | 7.02 | 8e-05 | – | – | – | – | – | – |
| NC(=O)C(=O)c1c(C2CC2)n(Cc2ccccc2-c2ccccc2)c2cccc(OCC(=O)O)c12 | 8.22 | 5e-06 | 0.075 | >10000 | 5.8e-06 | 7.64 | – | – |
| Cc1c(C(=O)C(N)=O)c2c(OCC(=O)O)cccc2n1Cc1ccc(F)cc1 | 7.52 | 2.5e-05 | 0.11 | >30000 | 1.9e-05 | 7.13 | – | – |
| NC(=O)C(=O)c1c(C2CC2)n(Cc2ccccc2)c2cccc(OCC(=O)O)c12 | 7.55 | 2.3e-05 | – | – | 1e-05 | 7.39 | – | – |
| CCc1c(C(=O)C(N)=O)c2c(N(CCC(=O)O)C(C)=O)cccc2n1Cc1ccccc1 | < 4.00 | – | – | – | – | – | – | – |
| Cc1c(C(=O)C(N)=O)c2c(OCCCC(=O)O)cccc2n1Cc1ccccc1-c1ccccc1 | 6.61 | 0.0002 | – | – | – | – | – | – |
| Cc1c(C(=O)C(N)=O)c2c(OCC(=O)O)cccc2n1Cc1cccc2ccccc12 | 8.05 | 7.3e-06 | 0.128 | >30000 | 4.3e-06 | 7.77 | 5.92 | – |
| Cc1c(C(=O)C(N)=O)c2c(O[C@@H](C)C(=O)O)cccc2n1Cc1ccccc1 | 6.73 | 0.00015 | – | – | 3.4e-05 | 6.87 | – | – |
| CCc1c(C(=O)C(N)=O)c2c(OC(CCc3ccccc3)C(=O)O)cccc2n1Cc1ccccc1 (stereo not given) | 7.34 | 3.8e-05 | 0.293 | >30000 | 6.5e-06 | 7.59 | – | – |
| Cc1c(C(=O)C(N)=O)c2c(OCC(=O)O)cccc2n1Cc1ccccc1Cl | 8.05 | 7.3e-06 | 0.1 | >30000 | 6.3e-06 | 7.60 | – | – |
| Cc1c(C(=O)C(N)=O)c2c(OCC(=O)O)cccc2n1Cc1ccccc1 | 7.96 | 8.9e-06 | 0.14 | >10000 | 4.8e-06 | 7.72 | 6.12 | 7.82 |
| CCc1c(C(=O)C(N)=O)c2cc(OCCCC(=O)O)ccc2n1Cc1ccccc1 | – | 0.00017 | – | – | – | – | – | – |
| Cc1ccccc1Cn1c(C)c(C(=O)C(N)=O)c2c(OCC(=O)O)cccc21 | 7.82 | 1.3e-05 | 0.154 | >30000 | 1.1e-05 | 7.35 | – | – |
| CCc1c(C(=O)C(N)=O)c2c(SCC(=O)O)cccc2n1Cc1ccccc1 | 6.84 | 0.00012 | – | – | 5.3e-05 | 6.68 | – | – |
| CCc1[nH]c2cccc(OCC(=O)O)c2c1C(=O)C(N)=O | 5.80 | 0.0013 | 3.41 | – | – | – | – | – |
| C=CCc1ccc2c(c1OCC(=O)O)c(C(=O)C(N)=O)c(CC)n2Cc1ccccc1 | 5.79 | 0.013 | – | – | – | – | – | – |
| CCCc1ccc2c(c1OCC(=O)O)c(C(=O)C(N)=O)c(CC)n2Cc1ccccc1 | 5.68 | 0.0017 | – | – | – | – | – | – |

| Structure (SMILES) | pIC50 [1] | Mole fraction [2] | KB (Cavia porcellus [3]) [µM] | ED50 (Cavia porcellus [4]) [nM] | Mole fraction [5] | pIC50 [6] | pIC50 (Phospholipase A2) | pIC50 [7] |
| --- | --- | --- | --- | --- | --- | --- | --- | --- |
| Cc1c(C(=O)C(N)=O)c2c(OC(C)C(=O)O)cccc2n1Cc1ccccc1 (stereo not given) | 8.00 | 8.1e-06 | 0.145 | >30000 | 2.3e-06 | – | – | – |
| CCc1c(C(=O)C(N)=O)c2c(OCC(N)=O)cccc2n1Cc1ccccc1 | 6.91 | 0.0001 | – | – | – | – | – | – |
| COc1cccc2c1c(C(=O)C(N)=O)c(C)n2Cc1ccccc1 | 6.26 | 0.00012 | – | – | – | – | – | – |
| COc1ccc2c(c1)c(C(=O)C(N)=O)c(C)n2Cc1ccccc1 | 5.59 | 0.00012 | – | – | – | – | – | – |
| Cc1c(C(=O)C(N)=O)c2c(OCC(=O)O)cccc2n1Cc1cccc(-c2ccccc2)c1 | 8.05 | 7.3e-06 | – | – | 2e-06 | 8.10 | 6.24 | 8.15 |
| CCc1c(C(=O)C(N)=O)c2c(OCC(=O)O)cccc2n1Cc1ccccc1-c1ccccc1 | 8.22 | 5e-06 | 0.057 | 30000 | 1.5e-06 | 8.22 | – | – |
| CCc1c(C(=O)C(N)=O)c2c(OCC(=O)O)cccc2n1C(=O)c1ccccc1 | 7.09 | 6.6e-05 | 0.34 | – | 9.8e-06 | 7.41 | – | – |
| CCc1c(C(=O)C(N)=O)c2c(O[C@@H](C)C(=O)O)cccc2n1Cc1ccccc1 | 6.85 | 0.00011 | – | – | – | – | – | – |
| CCc1c(C(=O)C(N)=O)c2c(N(CC(=O)O)C(C)=O)cccc2n1Cc1ccccc1 | < 4.00 | – | – | – | – | – | – | – |
| COc1cccc2c1c(CC(N)=O)c(C)n2Cc1ccccc1 | 5.93 | 0.00012 | – | – | – | – | – | – |
| CCc1c(C(=O)C(N)=O)c2c(OC(C)C(=O)O)cccc2n1Cc1ccccc1 (stereo not given) | 7.96 | 8.9e-06 | 0.21 | 3160 | 3.3e-06 | 7.89 | – | – |
| CCc1c(C(=O)C(N)=O)c2c(OC(C)(C)C(=O)O)cccc2n1Cc1ccccc1 | 7.60 | 2.1e-05 | 0.143 | >30000 | 7.3e-06 | 7.54 | – | – |
| Cc1c(C(=O)C(N)=O)c2c(OCC(=O)O)cccc2n1Cc1c(Cl)cccc1Cl | – | 5e-06 | 0.077 | >30000 | 5.5e-06 | 7.66 | – | – |
| Cc1c(C(=O)C(N)=O)c2c(O[C@H](C)C(=O)O)cccc2n1Cc1ccccc1 | 7.96 | 8.9e-06 | – | – | 1.5e-06 | 8.22 | – | – |
| CCc1c(C(=O)C(N)=O)c2c(CC(=O)O)cc(C)cc2n1Cc1ccccc1 | 8.10 | 6.5e-06 | 0.124 | 3160 | 2e-06 | 8.10 | – | – |
| Cc1c(C(=O)C(N)=O)c2c(OCC(=O)O)cccc2n1Cc1ccc(-c2ccccc2)cc1 | 7.37 | 3.6e-05 | – | – | 3.8e-05 | 6.82 | 5.96 | – |
| CCc1c(C(=O)C(N)=O)c2c(OCC(=O)O)cccc2n1Cc1ccccc1Cc1ccccc1 | 8.40 | 3.3e-06 | 0.052 | – | 1e-06 | 8.40 | 7.21 | – |
| NC(=O)C(=O)c1cn(Cc2ccccc2)c2ccc(OCCCC(=O)O)cc12 | – | 0.048 | – | – | – | – | – | – |

Reference: ChEMBL document CHEMBL1129458, “Indole inhibitors of human nonpancreatic secretory phospholipase A2. 3. Indole-3-glyoxamides” (J Med Chem, 1996)
